Experiments:
[1] = target: Bifunctional dihydrofolate reductase-thymidylate synthase (Plasmodium falciparum K1) (UniProt P13922); test: Inhibition of Plasmodium falciparum wild-type dihydrofolate reductase (DHFR) relative to Pyrimethamine.
[2] = target: Bifunctional dihydrofolate reductase-thymidylate synthase (Plasmodium falciparum K1, UniProt P13922); test: Inhibition of the C59R+S108N mutant of dihydrofolate reductase (DHFR)
In short: (§1)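 Assay at 25 °C: 50 mM TES pH 7.0, 75 mM β-mercaptoethanol, 1 mg/mL BSA, 100 µM H2folate and 100 µM NADPH. NADPH oxidation followed at 340 nm. Ki derived from IC50 as Ki(1+[S]/Km), assuming competitive inhibition.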

[3] = target: Bifunctional dihydrofolate reductase-thymidylate synthase (Plasmodium falciparum K1, UniProt P13922, S108N); test: Inhibition of the S108N mutant of dihydrofolate reductase (DHFR); in short: as §1
Bifunctional dihydrofolate reductase-thymidylate synthase (Plasmodium falciparum K1, UniProt P13922, S108N), sequence (P13922 whole entry, looked up, stated change not applied): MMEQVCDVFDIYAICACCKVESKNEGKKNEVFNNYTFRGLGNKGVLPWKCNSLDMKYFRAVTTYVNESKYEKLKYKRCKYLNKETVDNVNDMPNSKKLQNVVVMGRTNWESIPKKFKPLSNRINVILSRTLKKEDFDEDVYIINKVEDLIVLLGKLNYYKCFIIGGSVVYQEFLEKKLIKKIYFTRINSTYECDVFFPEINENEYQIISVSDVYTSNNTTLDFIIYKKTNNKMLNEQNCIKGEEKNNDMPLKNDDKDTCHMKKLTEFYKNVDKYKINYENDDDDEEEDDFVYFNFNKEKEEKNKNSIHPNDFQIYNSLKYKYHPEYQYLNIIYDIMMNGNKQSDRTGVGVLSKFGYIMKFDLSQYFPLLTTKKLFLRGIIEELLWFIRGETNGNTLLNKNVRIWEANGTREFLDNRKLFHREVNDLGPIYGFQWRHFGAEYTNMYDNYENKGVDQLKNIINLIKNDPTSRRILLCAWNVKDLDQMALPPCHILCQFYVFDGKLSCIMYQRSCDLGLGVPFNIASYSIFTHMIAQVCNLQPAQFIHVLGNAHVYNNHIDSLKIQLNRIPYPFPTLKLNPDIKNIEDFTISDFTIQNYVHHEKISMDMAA

Plasmodium falciparum [4] = test: In vitro antiplasmodial activity (IC50) against Plasmodium falciparum wtTM4/8.2; assay type: functional, organism-based
[5] = tested on: Bifunctional dihydrofolate reductase-thymidylate synthase (Plasmodium falciparum K1), P13922 [UNDEFINED MUTATION]; test: Ratio of Inhibition of the S108N mutant of dihydrofolate reductase (DHFR) to inhibition of wild type dihydrofolate reductase.
Bifunctional dihydrofolate reductase-thymidylate synthase (Plasmodium falciparum K1), P13922 [UNDEFINED MUTATION], sequence (P13922 whole entry, looked up, stated change not applied): as above

Plasmodium falciparum [6] = test: IC50 ratio against Plasmodium falciparum K1CB1/TM4; assay type: functional
[7] = tested on: Bifunctional dihydrofolate reductase-thymidylate synthase (Plasmodium falciparum K1), P13922 [UNDEFINED MUTATION]; test: Ratio of Inhibition of the C59R+S108N mutant of dihydrofolate reductase (DHFR) to inhibition of wild type dihydrofolate reductase.
[8] = target: Bifunctional dihydrofolate reductase-thymidylate synthase (Plasmodium falciparum K1) (UniProt P13922); test: Inhibition of mutant C59R+S108N dihydrofolate reductase (DHFR) relative to Pyr
[9] = target: Bifunctional dihydrofolate reductase-thymidylate synthase (Plasmodium falciparum K1) (UniProt P13922); test: Inhibition of mutant S108N dihydrofolate reductase (DHFR) relative to Pyr
BC = test: Cytotoxicity against human breast cancer cells.; assay type: functional, cell-based
KB = test: Cytotoxicity against human epidermoid carcinoma KB cell.; assay type: functional, cell-based
Vero = test: Cytotoxicity by the selective inhibition against African green monkey kidney […] (vero cells).; assay type: functional, cell-based; conditions: Chlorocebus sabaeus
[10] = target: Bifunctional dihydrofolate reductase-thymidylate synthase (Plasmodium falciparum K1) (UniProt P13922); test: Inhibition of the wild-type dihydrofolate reductase (DHFR) relative to Pyr.
In short: (§2)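 Assayed at 25 °C in 50 mM TES pH 7.0, 75 mM β-mercaptoethanol, 1 mg/mL BSA, with 100 µM H2folate and 100 µM NADPH. A340 was followed. Ki was derived from IC50 = Ki(1+[S]/Km), assuming competitive inhibition.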

[11] = target: Bifunctional dihydrofolate reductase-thymidylate synthase (Plasmodium falciparum K1) (UniProt P13922); test: Inhibition of the C59R+S108N mutant of dihydrofolate reductase (DHFR) relative to Pyr.; in short: as §2
[12] = target: Bifunctional dihydrofolate reductase-thymidylate synthase (Plasmodium falciparum K1) (UniProt P13922); test: Inhibition of the S108N mutant of dihydrofolate reductase (DHFR) relative to Pyr.; in short: as §2
Plasmodium falciparum [13] = test: Relative antiplasmodial activity (IC50) compared to Pyr against Plasmodium falciparum K1CB1 DHFR double-mutant (C59R/S108N); assay type: functional
Plasmodium falciparum [14] = test: In vitro relative antiplasmodial activity (IC50) compared to Pyr against Plasmodium falciparum TM4/8.2 wild-type; assay type: functional
[15] = Safety ratio is cytotoxicity to KB cells/IC50 K1.; assay type: toxicity, cell-based; conditions: human, KB cells (epidermoid carcinoma); read-out: Safety ratio
In short: (§3)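 Ratio of the cytotoxicity IC50 (vero, KB or BC cells, Skehan protocol) to the antiplasmodial IC50 against K1CB1 (C59R+S108N DHFR). […] Label was added at 24 h and cultures ran a further 18-24 h. Final DMSO was 0.1%.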

[16] = Safety ratio is cytotoxicity to KB cells/IC50 TM4.; assay type: toxicity, cell-based; conditions: human, KB cells (epidermoid carcinoma); read-out: Safety ratio
In short: (§4)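 Ratio of the cytotoxicity IC50 (KB or BC cells, Skehan protocol) to the antiplasmodial IC50 against TM4/8.2 (wild-type DHFR). […] Label was added after 24 h and cultures ran a further 18-24 h.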

[17] = Safety ratio is cytotoxicity to vero cells/IC50 K1.; assay type: toxicity, cell-based; conditions: monkey, read-out: Safety ratio; in short: as §3
Plasmodium falciparum [18] = test: Safety ratio as cytotoxicity in vero cells relative to IC50 TM4; assay type: functional
[19] = Safety ratio is cytotoxicity to BC cells/IC50 K1.; assay type: toxicity, cell-based; conditions: human, BC cells (breast cancer); read-out: Safety ratio; in short: as §3
[20] = Safety ratio is cytotoxicity to BC cells/IC50 TM4.; assay type: toxicity, cell-based; conditions: human, BC cells (breast cancer); read-out: Safety ratio; in short: as §4
[21] = target: Bifunctional dihydrofolate reductase-thymidylate synthase (Plasmodium falciparum K1) (UniProt P13922); test: Inhibition of S108N mutant dihydrofolate reductase (DHFR)relative to Tmp; in short: as §2
[22] = target: Bifunctional dihydrofolate reductase-thymidylate synthase (Plasmodium falciparum K1) (UniProt P13922); test: Inhibition of the wild-type dihydrofolate reductase (DHFR) relative to Tmp; in short: as §2
[23] = target: Bifunctional dihydrofolate reductase-thymidylate synthase (Plasmodium falciparum K1) (UniProt P13922); test: Inhibition of the C59R+S108N mutant of dihydrofolate reductase (DHFR)relative to Tmp; in short: as §2

Bifunctional dihydrofolate reductase-thymidylate synthase (Plasmodium falciparum K1, UniProt P13922), sequence (P13922 whole entry): as the sequence (P13922 whole entry, looked up, stated change not applied) above
Bifunctional dihydrofolate reductase-thymidylate synthase (Plasmodium falciparum K1), sequence (P13922 whole entry, looked up): as the sequence (P13922 whole entry, looked up, stated change not applied) above

| Structure (SMILES) | Relative activity [1] | Ki [2] [nM] | Ki [3] [nM] | IC50 (Plasmodium falciparum [4]) [nM] | Ratio [5] | Ratio (Plasmodium falciparum [6]) | Ratio [7] | Relative activity [8] | Relative activity [9] | also measured |
| --- | --- | --- | --- | --- | --- | --- | --- | --- | --- | --- |
| Nc1ncc(-c2cccc(Cl)c2)c(N)n1 | 10.5 | 31.6 | 26.3 | 6000 | 4.2 | 1.5 | 5 |  |  |  |
| CCOc1c(Br)cc(-c2c(N)nc(N)nc2CC)cc1Br | 11.7 | 535 | 415 | 3700 | 59.3 | 4.7 | 76.3 | 9.9 | 14.5 |  |
| COC(=O)CCCc1nc(N)nc(N)c1-c1ccccc1 | 1 | 5.5 | 1.8 | 400 | 0.06 | 78.3 | 9.2 | 0.1 | 0.06 |  |
| CCc1nc(N)nc(N)c1-c1ccc(OCc2ccc(Cl)cc2Cl)c(OC)c1 |  |  |  | 3700 |  |  |  |  |  |  |
| Nc1ncc(-c2ccccc2)c(N)n1 | 69.8 | 76.2 | 81 | 20900 | 1.9 | 0.9 | 1.8 | 1.4 | 2.8 |  |
| CCc1nc(N)nc(N)c1-c1ccc(Cl)cc1 [PYRIMETHAMINE] |  |  |  | 80 |  |  |  |  |  | IC50 (BC): > 250000 nM; IC50 (KB): 109000 nM |
| Nc1nc(N)c(-c2cccc(Cl)c2)c(CCCc2ccccc2)n1 | 2 | 4.2 | 3 | 700 | 2.5 | 4.3 | 3.5 |  |  |  |
| CCCCOc1cc(Cc2cnc(N)nc2N)ccc1OCc1cc(OC)c(OC)c(OC)c1 |  |  |  | 440 |  |  |  |  |  | IC50 (KB): > 50000 nM; IC50 (Vero): > 50000 nM |
| CCc1nc(N)nc(N)c1-c1ccc(Cl)cc1Cl | 21 | 1140 | 1170 | 11300 | 93.1 | 2 | 90.6 | 21.2 | 41 |  |
| CCc1nc(N)nc(N)c1-c1ccc(OC)cc1 |  | 86 | 39 | 300 | 43.3 | >84 | 95.6 |  |  | Relative activity [10]: 1.5; Relative activity [11]: 1.6; Relative activity [12]: 1.4; Relative activity (Plasmodium falciparum [13]): >0.8; Relative activity (Plasmodium falciparum [14]): 3.8 |
| COc1cc(Cc2cnc(N)nc2N)cc(OC)c1OCc1ccccc1 |  | 71.9 | 61.9 | 4200 |  | 7.1 |  |  |  |  |
| COc1cc(COc2ccc(Cc3cnc(N)nc3N)cc2)cc(OC)c1OC |  |  |  | 700 |  |  |  |  |  | IC50 (BC): > 250000 nM; IC50 (KB): > 250000 nM; IC50 (Vero): > 250000 nM |
| Cc1nc(N)nc(N)c1-c1cccc(Cl)c1 | 3.2 | 3.1 | 3.2 | 2400 | 1.7 | 2 | 1.6 |  |  |  |
| Cc1nc(N)nc(N)c1-c1ccc(Cl)cc1 | 3.3 | 142 | 104 | 500 | 51.8 | 120.2 | 71 | 2.6 | 3.6 |  |
| CCc1nc(N)nc(N)c1-c1ccc2c(c1)OCO2 | 1.8 | 34.6 | 17.2 | 400 | 15.6 | 53.8 | 31.5 | 0.6 | 0.6 |  |
| CCc1nc(N)nc(N)c1-c1ccc(Cl)c(Cl)c1 [ETOPRINE] | 1.7 | 12.6 | 9 | 60 | 9 | 290 | 12.6 | 0.2 | 0.3 |  |
| Nc1nc(N)c(-c2ccc(Cl)cc2)c(CCCc2ccccc2)n1 | 1.2 | 23.3 | 13.9 | 50 | 19.9 | 212 | 33.3 | 0.4 | 0.5 |  |
| COC(=O)CCCc1nc(N)nc(N)c1-c1cccc(Cl)c1 | 0.8 | 2.8 | 1.7 | 800 | 3.4 | 45.4 | 5.6 |  |  |  |
| Nc1ncc(-c2ccc(Cl)cc2)c(N)n1 | 4 | 556 | 369 | 2300 | 154 | 11.4 | 232 | 10.3 | 12.9 |  |
| CCOc1cc(Cc2cnc(N)nc2N)ccc1OCc1ccccc1 |  |  |  | 500 |  |  |  |  |  | IC50 (BC): 100000 nM; IC50 (KB): 47000 nM; IC50 (Vero): > 250000 nM |
| CCc1nc(N)nc(N)c1-c1cccc(Cl)c1 | […] | […] | 1.6 | 400 |  | […] |  | […] | […] | IC50 (BC): 25000 nM; IC50 (KB): 46000 nM; IC50 (Vero): 7000 nM; selectivity ratio [15]: […]; selectivity ratio [16]: […]; selectivity ratio [17]: […]; Safety ratio (Plasmodium falciparum [18]): […] |
| Cc1nc(N)nc(N)c1-c1ccccc1 | 18.2 | 36.7 | 25.6 | 7400 | 2.3 | 4.2 | 3.4 | 0.7 | 0.9 |  |
| COc1cc(Cc2cnc(N)nc2N)cc(OC)c1OC [TRIMETHOPRIM] |  |  |  |  |  |  |  |  |  | IC50 (BC): > 250000 nM; IC50 (KB): > 250000 nM; IC50 (Vero): > 50000 nM |
| CCc1nc(N)nc(N)c1-c1ccccc1 |  | 8.7 | 4.5 | 700 | 2 | 4.7 | 3.8 |  |  | IC50 (BC): > 500000 nM; Relative activity [10]: 3.8; Relative activity [12]: 0.2; IC50 (KB): > 500000 nM; Relative activity (Plasmodium falciparum [13]): 0.1; Relative activity (Plasmodium falciparum [14]): 8.7; IC50 (Vero): 320000 nM; selectivity ratio [19]: > 151; selectivity ratio [15]: > 151; selectivity ratio [16]: > 714; selectivity ratio [17]: 96; Safety ratio (Plasmodium falciparum [18]): 444; selectivity ratio [20]: > 714 |
| COc1cc(COc2cc(Cc3cnc(N)nc3N)ccc2OCc2ccccc2)cc(OC)c1OC |  | 503 | 180 | 19000 | 2.5 | 0.9 | 41.5 |  |  | Relative activity [21]: 1.4; Relative activity [22]: 1.2; Relative activity [23]: 2.1 |
| CCc1nc(N)nc(N)c1-c1ccc(C)cc1 |  | 14.7 | 10.6 | 100 | 26.5 | 127 | 36.8 |  |  | Relative activity [10]: 0.7; Relative activity [11]: 0.3; Relative activity [12]: 0.4; Relative activity (Plasmodium falciparum [13]): 0.4; Relative activity (Plasmodium falciparum [14]): 1.2 |
| COC(=O)CCCc1nc(N)nc(N)c1-c1ccc(Cl)cc1 | 0.5 | 27.4 | 16.9 | 40 | 56.3 | 557.5 | 91.3 | 0.5 | 0.6 |  |
| CCc1nc(N)nc(N)c1-c1ccc(-c2ccccc2)cc1 |  | 730 | 421 | 13100 | 2.2 | 0.3 | 3.9 |  |  | Relative activity [10]: 313; Relative activity [11]: 13.5; Relative activity [12]: 14.7; Relative activity (Plasmodium falciparum [13]): 0.1; Relative activity (Plasmodium falciparum [14]): 163.8 |

Source: ChEMBL document CHEMBL1135602 (J Med Chem, 2002)
